Published values gathered from unrelated publications.
Lines come from different studies, so protocols differ.
RET V804L: Proto-oncogene tyrosine-protein kinase receptor Ret (RET, Homo sapiens, UniProt P07949, V804L)
RET V804M: Proto-oncogene tyrosine-protein kinase receptor Ret (RET, Homo sapiens, UniProt P07949, V804M)
RET M918T: Proto-oncogene tyrosine-protein kinase receptor Ret (RET, Homo sapiens, UniProt P07949, M918T)
RET: Proto-oncogene tyrosine-protein kinase receptor Ret (RET, Homo sapiens, UniProt P07949)

O=C(NCCCN1CCOCC1)c1ccc(Nc2nccc(-c3cc4ccccc4s3)n2)cc1 — remaining binding (RET V804L; binding, competition with immobilised ligand; 1 µM): 100%
O=C(O)c1cc(-c2ccc(C3CCNCC3)cc2)c2ccc(-c3ccc(C(F)(F)F)cc3)cc2c1 — remaining binding (RET V804M; cell-free assay, competition with immobilised ligand; 1 µM): 100%
N[C@@H]1CCN(c2nccc(-c3cnn4ncccc34)n2)C1 — remaining binding (RET V804M; binding; 1 µM): 99%
CN1CCN(c2ccc(Nc3nccc(-c4cccc([N+](=O)[O-])c4)n3)cc2C(F)(F)F)CC1 — remaining binding (RET V804L; binding; 10 µM): 41%
O=C(NCCCN1CCOCC1)c1ccc(Nc2ncc(Cl)c(-c3ccc(Cl)s3)n2)cc1 — remaining binding (RET V804M; binding, competition with immobilised ligand; 1 µM): 15%
CN1CCN(c2ccc(Nc3nccc(-c4ccccc4)n3)cc2C(F)(F)F)CC1 — remaining binding (RET V804M; binding; 10 µM): 48%
Cc1cnc(Nc2ccc(C(=O)N3CCC(N4CCCC4)CC3)cc2)nc1-c1cc2ccccc2s1 — remaining binding (RET M918T; binding, competition with immobilised ligand; 1 µM): 5.2%
CCN1CCN(Cc2ccc(C(=O)Nc3ccc(C)c(Oc4ccc5c(c4)CC(=O)N5)c3)cc2C(F)(F)F)CC1 — remaining binding (RET M918T; binding, competition with immobilised ligand; 1 µM): 40%
c1cncc(-c2cccc(Nc3nccc(NC4CCCCC4)n3)c2)c1 — remaining binding (RET M918T; binding, competition with immobilised ligand; 10 µM): 2.1%
C=CC(=O)N1CCC(C(=O)NCC(=O)N2CCN(c3nc(-c4cnc(N)nc4C(F)F)nc(N4CCOCC4)n3)CC2)CC1 — remaining binding (RET V804L; binding, competition with immobilised ligand; 1 µM): 100%
F[C@@H]1CCN(c2nccc(-c3cnn4ncccc34)n2)C1 — remaining binding (RET M918T; binding; 1 µM): 100%
Nc1ncc2c(n1)-c1c([nH]c3ccc(C#CC4CC4)cc13)CCCC2 — remaining binding (RET V804M; binding, competition with immobilised ligand; 1 µM): 100%
CNC(=O)c1ccc(Nc2ncc(C(F)(F)F)c(NCc3nccnc3N(C)S(C)(=O)=O)n2)cc1 — remaining binding (RET V804M; cell-free assay, competition with immobilised ligand; 0.1 µM): 30%
C[C@@H]1CCN(c2nccc(-c3cnn4ncccc34)n2)C1 — remaining binding (RET V804L; binding; 1 µM): 100%
CC(C)CC(=O)N1CCc2nc(-c3ccc(Br)cc3)nc(N(C)Cc3ccccc3)c2C1 — remaining binding (RET V804M; cell-free assay, competition with immobilised ligand; 0.1 µM): 82%
O=C(c1ccc(Nc2nccc(-c3cc4ccccc4s3)n2)cc1)N1CCC(N2CCCC2)CC1 — remaining binding (RET V804M; binding, competition with immobilised ligand; 1 µM): 99%
CN(C)c1nccc(-c2cnc3ncccn23)n1 — remaining binding (RET V804M; binding; 1 µM): 93%
COc1ncc2cc3ccccc3nc2c1C#N — remaining binding (RET V804M; cell-free assay, competition with immobilised ligand; 5 µM): 98%
CC(C)(C)c1ccc(-c2nc(CBr)nn2-c2cccc(O)c2)cc1 — remaining binding (RET; cell-free assay, competition with immobilised ligand; 10 µM): 93%
COc1cc(-c2cn(C3CCc4ccccc4N(CC(F)(F)F)C3=O)nn2)ccc1-n1ccc(C)n1 (centres unmarked) — remaining binding (RET M918T; cell-free assay, competition with immobilised ligand; 1 µM): 100%
O=C(c1ccc(Nc2ncc(Cl)c(-c3ccc(Cl)s3)n2)cc1)N1CCC(N2CCCC2)CC1 — remaining binding (RET V804L; binding, competition with immobilised ligand; 1 µM): 10%
CN(C)c1nccc(-c2cnn3ncccc23)n1 — remaining binding (RET V804M; binding; 1 µM): 100%
CNC(=O)Nc1ccc2c(c1)CC[C@@]21OC(=O)N(CC(=O)N(Cc2ccc(F)cc2)[C@@H](C)C(F)(F)F)C1=O — remaining binding (RET V804M; cell-free assay, competition with immobilised ligand; 1 µM): 98%
CNC(=O)[C@@H]1CC[C@@H](n2c(-c3ccc4cnccc4c3)nc3ccc(C(=O)NCc4cccc(C(N)=O)c4)cc32)C1 — remaining binding (RET; binding, competition with immobilised ligand; 1 µM): 96%
C[C@@H]1CN(c2cc(-c3nn(C)c4ccc(OC5(C)CC5)cc34)ncn2)C[C@H](C)O1 — remaining binding (RET V804L; cell-free assay, competition with immobilised ligand; 1 µM): 72%
CC1CCCN1c1nccc(-c2cnn3ncccc23)n1 (centres unmarked) — remaining binding (RET V804M; binding; 1 µM): 100%
O=C(NCC1CCOCC1)c1n[nH]cc1NC(=O)c1c(F)cccc1F — remaining binding (RET M918T; binding, competition with immobilised ligand; 1 µM): 96%
COc1cnc(Nc2cccc(S(N)(=O)=O)c2)nc1N1CCN(c2ccccc2)C(=O)C1 — remaining binding (RET V804M; binding, competition with immobilised ligand; 1 µM): 77%
CCc1ccccc1C(=O)Nc1n[nH]c2c(C)c(F)c(C3C(C#N)=C(C)N(C)C(C)=C3C#N)cc12 — remaining binding (RET V804L; cell-free assay, competition with immobilised ligand; 1 µM): 25%
C[C@@H](c1ccc(-n2cnc3c(N)ncnc32)cc1)N1CCc2nn(C)c(Cc3ccccc3)c2C1=O — remaining binding (RET V804M; binding, competition with immobilised ligand; 0.1 µM): 80%
CN(c1nccc(-c2cnn3ncccc23)n1)C1CC1 — remaining binding (RET; binding; 1 µM): 84%
O=C(Nc1c[nH]nc1C(=O)NC1CCNCC1)c1cc(F)cc(F)c1 — remaining binding (RET M918T; binding, competition with immobilised ligand; 1 µM): 100%
O=C(c1ccc(Nc2ncc(Cl)c(-c3cc4ccccc4s3)n2)cc1)N1CCC(N2CCCC2)CC1 — remaining binding (RET M918T; binding, competition with immobilised ligand; 1 µM): 13%
O=C(N[C@H]1CCCCC/C=C\C2C[C@@]2(C(=O)O)NC(=O)[C@@H]2C[C@@H](Oc3ccncc3)CN2C1=O)OC1CCCC1 (some centres unmarked) — remaining binding (RET; binding, competition with immobilised ligand; 1 µM): 94%
COc1cnc(Nc2cccc(S(N)(=O)=O)c2)nc1N1CCN(c2ccccc2)CC1 — remaining binding (RET; binding, competition with immobilised ligand; 1 µM): 64%
